# HCV NS3 hel inh: inhibitors of HCV NS3 helicase, primary screen, biochemical, Cy5 molecular beacon fluorescence; NS3 helicase DNA unwinding; 290,000 compounds, 0.56% hits; AID 1800, 2009; inhibition, % at 10.9 µM;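 active = inhibition above the mean of all tested compounds plus 3 SD, set per campaign, cut at about 35% in these data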;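 note: 0% = DMSO wells and 100% = thioflavine S control wells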
#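 assay system = NS3 helicase fragment of HCV | buffer or medium = MOPS pH 6.5, MgCl2, DTT, Tween20, BSA | timing = 60 min unwinding reaction at 25 °C after ATP addition | signal = Cy5 beacon fluorescence read at start and 1 h | read-out basis = % inhibition of unwinding | control set = low DMSO, high thioflavine S at 110 µM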
# TAAR1 ag: human TAAR1 agonists, primary screen, Fluo-8 calcium fluorescence, CHO RD-HGA16 cells. vehicle wells 0%, saturating PEA agonist 100%. AID 624467, 2012. activation, % at 3 µM. 360,000 compounds, 0.99% hits. Trace amine-associated receptor 1 (Homo sapiens), Q96RJ0;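 active = activation above the mean activation of all test compounds in the run plus 3 SD, cut at about 38% in these data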
# Target sequence (Q96RJ0 whole entry, looked up): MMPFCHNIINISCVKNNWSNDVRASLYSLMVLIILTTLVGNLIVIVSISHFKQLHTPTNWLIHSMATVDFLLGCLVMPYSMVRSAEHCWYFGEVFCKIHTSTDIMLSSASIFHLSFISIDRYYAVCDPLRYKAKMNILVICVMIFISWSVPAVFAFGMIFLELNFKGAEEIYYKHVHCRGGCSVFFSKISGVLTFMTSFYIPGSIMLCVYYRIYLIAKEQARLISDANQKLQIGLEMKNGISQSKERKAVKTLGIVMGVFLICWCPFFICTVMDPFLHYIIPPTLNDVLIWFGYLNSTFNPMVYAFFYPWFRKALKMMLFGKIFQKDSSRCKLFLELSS
#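 Test system: RD-HGA16 (CHO) cells co-expressing Gα16 and hTAAR1; dosing: one-point dosing at 3 µM (nominal); timing: 17-24 h seeding, 75 min 37 °C dye, 30 min RT; signal: kinetic Fluo-8 calcium fluorescence; read-out basis: % activation relative to PEA EC100 response; controls: DMSO and PEA EC100; replicates: n 1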
# TAAR1 antagonist: human TAAR1 antagonists, primary screen, Fluo-8 calcium fluorescence, CHO RD-HGA16 cells. Trace amine-associated receptor 1 (Homo sapiens), Q96RJ0. inhibition, % at 3 µM. AID 624466, 2012. antagonist. 360,000 compounds, 1.5% hits;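 active = inhibition above a per-plate cutoff, the mean inhibition of test compounds on that plate plus 3 SD, cut at about 49% in these data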;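 note: 0% = DMSO plus EC80 beta-PEA response and 100% = DMSO alone without agonist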
#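 Test system – hTAAR1-expressing CHO RD-HGA16 cells, Gα16-coupled · Reagent – β-PEA at EC80 concentration, post-compound challenge · Compound dosing – 3 µM, single point · Timing – 140 s kinetic read after compound, 140 s after agonist · Detection – Fluo-8 intracellular calcium dye fluorescence, real-time kinetic reads · Control set – DMSO and EC80 PEA controls · Repeats – n of 1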
# rCAG binder: binders of r(CAG) RNA repeats, primary screen, biochemical, fluorescence; r(CAG) RNA repeat, TO-PRO-1 dye displacement fluorescence; inhibition, % at 3 µM; 370,000 compounds, 1.3% hits; AID 651821, 2012;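 active = inhibition above the plate cutoff, the mean of all test compounds on that plate plus 3 SD, cut at about 35% in these data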;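 note: 0% = DMSO alone and 100% = 100 µM mitoxantrone as full dye displacement; higher means more dye released from RNA so lower well fluorescence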
# core dimer inh: inhibitors of HCV core protein dimerization, primary screen, biochemical, TR-FRET, high-throughput; 300,000 compounds, 0.33% hits; inhibition, % at 5 µM; TR-FRET GST/Flag-core106 dimerization, 1536-well;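 active = inhibition above the mean of all tested compounds plus 3 SD, set per screening campaign, cut at about 45% in these data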
#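 Assay system: GST-tagged and Flag-tagged HCV core protein residues 1-106 / Times: compound-protein-antibody incubation 4 h at 22.5 °C / Signal: time-resolved FRET, ex 340 nm, em 617 and 671 nm / Evaluation: % inhibition based on acceptor/donor emission ratio / Benchmarks: wells lacking GST-core106 and wells with excess unlabelled core106 / Repeats: singlicate, one well per compound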
# TAAR1 nonsel count: nonselective antagonists in TAAR1 counter-screen cells, counter-screen for hTAAR1 antagonist project, cell-based, fluorescence, calcium; 2,400 compounds, 77% hits; counterscreen cell line, antagonist mode; inhibition, % at 3 µM; shares compounds with TAAR1 antagonist; in the data active = inhibition above about 22%;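 note: CHO-Ga16 host cells stimulated with ATP at an EC80 level; 0% = agonist EC80 plus vehicle and 100% = vehicle without agonist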
# TAAR1 ant conf: human TAAR1 antagonists, retest of hits, confirmation, cell-based, fluorescence; shares compounds with TAAR1 antagonist; TAAR1-expressing cells, fluorescence antagonist read-out; inhibition, % at 3 µM; 2,400 compounds, 40% hits; in the data active = inhibition above about 49%;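 note: CHO-Ga16 host cells challenged with agonist PEA near its EC80; 0% = agonist at EC80 plus vehicle and 100% = vehicle with no agonist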
# Ga16 ag counter: calcium activation in Ga16-expressing cells, counter-screen for TAAR1 antagonist project, cell-based, fluorescence; activation, % at 3 µM; agonist counterscreen; 2,400 compounds, 18% hits; AID 651953, 2012; shares compounds with TAAR1 antagonist; in the data active = activation above about 12%;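 note: 0% = vehicle wells and 100% = saturating stimulus response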
# TAAR1 ag counter: TAAR1 activation by candidate antagonists – cell-based, fluorescence, counter-screen for TAAR1 antagonist project | shares compounds with TAAR1 antagonist | AID 651955, 2012 | activation, % at 3 µM | 2,400 compounds, 2% hits | hTAAR1 cell line, agonist mode; in the data active = activation above about 37%;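 note: CHO cells stably expressing TAAR1 with calcium dye readout; 0% = DMSO vehicle and 100% = full agonist response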
# Active calls of the source: *; . = no result shown. Compounds with a hit are over-represented: about 3.7% of the library has one in this group of screens.
SMILES,HCV NS3 hel inh,TAAR1 ag,TAAR1 antagonist,rCAG binder,core dimer inh,TAAR1 nonsel count,TAAR1 ant conf,Ga16 ag counter,TAAR1 ag counter
COc1ccc(NC(=O)CN(c2ccc(OC)cc2)S(=O)(=O)c2ccc(OC)c(OC)c2)cc1,-2,18,51*,4,1,23*,34,6,3
Cc1cc(C)cc(NC(=O)C2(C(=O)C3CC3)CC(c3ccccc3C(F)(F)F)=NO2)c1 (configuration not stated),.,.,.,1,.,.,.,.,.
c1cc(-c2cc3nc(NC4CCCCC4)ccn3n2)ccc1OCCN1CCOCC1,.,16,61*,2,.,24*,42,11,18
COc1ccc2c(c1)CC/C(=C\c1ccc(OC)c(Cn3cccn3)c1)C2=O,-11,12,60*,-2,14,34*,51*,8,9
O=C(COc1ccccc1C(=O)c1cnn(-c2ccccc2)c1)Nc1ccccc1,20,2,53*,-1,8,24*,41,6,6
CN1C(=O)N(C)c2cccc3cccc1c23,4,6,-5,-3,-8,.,.,.,.
Cc1ccc(-c2cc(C(=O)NN=Cc3cc(Br)ccc3O)[nH]n2)cc1C,.,.,.,21,.,.,.,.,.
Cc1cc(=O)oc2c3c(cc(OCC(=O)NCc4ccccc4)c12)OC(C)(C)CC3,-5,3,68*,-4,4,24*,34,2,0
CSc1nc(/C=C2\C=Nc3ccccc32)c(O)n1C,-19,1,-2,1,-44,.,.,.,.
C=CC[C@@H](CC(=O)N(CCO)Cc1ccccc1)C(=O)NC[C@@H](OC(=O)[C@@H](CC=C)CC(=O)OC(C)(C)C)c1ccccc1,.,17,59*,-4,.,29*,39,8,10
CCC(C(=O)OCC(=O)Nc1ccc(SC(F)F)cc1)c1ccccc1 (configuration not stated),7,2,63*,-1,.,39*,53*,3,7
C[C@@H]1N[C@H]2N(C1=O)c1ccccc1[C@@]21C[C@@H]2C(=O)N[C@](C)(O1)c1nc3ccccc3c(=O)n12,.,.,.,7,.,.,.,.,.
Cc1ccc2c(c1)C(CS(=O)(=O)NCc1ccc(F)cc1)NC2 (configuration not stated),.,.,.,7,.,.,.,.,.
COc1ccc(C(=O)Nc2cccc(/C(C)=N/NC(=O)c3ccc([N+](=O)[O-])c(C)c3)c2)cc1OC,4,21,60*,0,9,44*,66*,12*,10
CCOc1ccc2nc(NC(=O)CS(=O)(=O)c3ccc(C)cc3)sc2c1,-3,6,55*,9,5,20,38,2,3
C=CCC[C@@H](Cc1ccc(F)cc1)C(=O)OC[C@H]1CCCN1C(=O)[C@@H](CC=C)CC(=O)N[C@H](CO)Cc1ccccc1,.,18,67*,0,.,29*,53*,7,7
Cc1cnc(NC(=O)CSc2ccc(Cl)cc2)s1,-5,9,-11,5,-6,.,.,.,.
O=C(Nc1ccc(Cl)cc1)N(Cc1nc2ccccc2c(=O)[nH]1)Cc1cccs1,9,15,33,4,6,.,.,.,.
Cc1nc(SCC(=O)c2ccccc2)c(C#N)c(-c2ccco2)c1C(=O)NCc1ccco1,33,25,62*,13,11,35*,58*,10,7
COc1cc(/C=N/NC(=O)c2cc(-c3c(C)nn(-c4ccccc4)c3C)n[nH]2)ccc1O,0,7,54*,4,-16,27*,41,6,6
COc1ccc(-c2cc(C(=O)NNC(=O)c3csc(N4CCOCC4)n3)c3ccccc3n2)cc1,.,9,61*,14,2,30*,45,6,5
C/C(=N\NC(=O)c1ccccc1OCCOc1ccccc1)c1ccccc1F,.,1,60*,-2,.,5,33,3,9
Cc1c(Cl)c([N+](=O)[O-])nn1CC(=O)N1CCc2ccccc2C1,-20,23,-11,1,-7,.,.,.,.
O=C(Nc1cccc(-c2csc(Nc3ccc(Cl)cc3)n2)c1)c1cc([N+](=O)[O-])cc(C(F)(F)F)c1,.,10,28,21,38,.,.,.,.
COc1cc(/C=N/NC(=O)CSc2cc(C)c(Br)cc2C)ccc1O,-11,24,66*,6,4,38*,59*,13*,16
SMILES,HCV NS3 hel inh,TAAR1 ag,TAAR1 antagonist,rCAG binder,core dimer inh,TAAR1 nonsel count,TAAR1 ant conf,Ga16 ag counter,TAAR1 ag counter
COc1ccccc1C(=O)NC1CCCCN(C)C1=O (configuration not stated),.,0,4,0,.,.,.,.,.
COc1ccc2c(c1)CNC2CS(=O)(=O)NC1CCCC1 (configuration not stated),.,.,.,9,.,.,.,.,.
Cc1ccc(NC(=O)[C@H]2CC(=O)O[C@@H]2c2ccccc2)c(C)c1,.,.,.,-1,.,.,.,.,.
COc1ccc(OC)c(-c2cc(C(=O)Nc3ccccc3C(N)=O)c3ccccc3n2)c1,.,21,76*,5,-1,34*,54*,11,9
O=C(NCCc1c[nH]c2ccccc12)OCc1cn(Cc2ccccc2F)nn1,.,.,.,5,.,.,.,.,.
CC/C(=C(/CC)c1ccc(O)cc1)c1ccc(O)cc1,-4,0,57*,1,3,23*,37,4,12
Cc1nc(S/C(=C/c2ccc(-c3ccc(Cl)cc3)o2)C(=O)O)n[nH]1,2,3,-2,11,-2,.,.,.,.
CCOc1ccc(C(C(=O)NCC2CCCO2)N(CCc2cccc(C)c2)C(=O)c2snc(C(N)=O)c2N)cc1 (configuration not stated),-32,28,67*,2,.,34*,53*,16*,39*

# Screens as filed in PubChem BioAssay.
